Laboratory results reported in ChEMBL document CHEMBL1140566, “Discovery of novel isoxazolines as anti-tuberculosis agents” (Bioorg Med Chem Lett, 2007).
Converted amounts (≈) assume the structure as drawn.

Tests used:
[1] = system: Mycobacterium tuberculosis; assay: Antituberculosis activity against Mycobacterium tuberculosis by microbroth dilution method; assay type: functional
Procedure, shortened: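 M. tuberculosis susceptibility was measured by microbroth dilution and reported as MIC90 in μg/mL.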

[2] = system: Mycobacterium tuberculosis; assay: Antituberculosis activity in Mycobacterium tuberculosis infected rat assessed as reduction of colony formation; assay type: functional
[3] = Solubility at pH 6.0 by shake-flask method; assay type: physicochemical; conditions: buffer
Procedure, shortened: (§1)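 Aqueous solubility was determined by a miniaturized shake-flask method at pH 6.0 and at pH 7.4, reported in mg/L.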

[4] = Solubility at pH 7.4 by shake-flask method; assay type: physicochemical; conditions: buffer; procedure, shortened: as §1
[5] = Stability in rat liver microsomes after 90 mins; assay type: ADME, Microsome; conditions: read-out: Stability
Procedure, shortened: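 Compounds were incubated with pooled rat liver microsomes and loss of parent was monitored. Intact parent was quantified by LC-MS/MS and reported as % remaining at 90 min.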

[6] = Protein binding in rat; assay type: ADME, organism-based; conditions: plasma, read-out: PB (converted)
Procedure, shortened: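 Plasma protein binding was measured by equilibrium dialysis in RED devices and reported as percent bound.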

[7] = Half life in rat at 10 mg/kg, iv; assay type: ADME, organism-based; set-up: dose 10 mg/kg, route intravenous; conditions: in vivo
Procedure, shortened: (§2)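 Rats were given single doses at 10 mg/kg intravenously or 100 mg/kg orally. Half-life, AUC to infinity (μg·hr/L), volume of distribution (L/kg) and clearance (L/hr/kg) were derived for each route. Oral bioavailability was calculated relative to the IV dose.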

[8] = Half life in rat at 100 mg/kg, po; assay type: ADME, organism-based; set-up: dose 100 mg/kg, route oral; conditions: in vivo; procedure, shortened: as §2
[9] = AUC (0 to infinity) in rat at 10 mg/kg, iv; assay type: ADME, organism-based; set-up: time infinity, dose 10 mg/kg, route intravenous; conditions: plasma; procedure, shortened: as §2
[10] = AUC (0 to infinity) in rat at […]; assay type: ADME, organism-based; set-up: time infinity; conditions: plasma
[11] = Volume of distribution in rat at 10 mg/kg, iv; assay type: ADME, organism-based; set-up: dose 10 mg/kg, route intravenous; conditions: in vivo; procedure, shortened: as §2
Rattus norvegicus = assay: Volume of distribution in rat at 100 mg/kg, po; assay type: ADME, organism-based; set-up: dose 100 mg/kg, route oral; conditions: in vivo; procedure, shortened: as §2
[12] = Bioavailability in rat at 100 mg/kg, po; assay type: ADME, organism-based; conditions: in vivo; procedure, shortened: as §2
[13] = Clearance in rat at 10 mg/kg, iv; assay type: ADME, organism-based; set-up: dose 10 mg/kg, route intravenous; conditions: in vivo; procedure, shortened: as §2
[14] = Clearance in rat at 100 mg/kg, po; assay type: ADME, organism-based; set-up: dose 100 mg/kg, route oral; conditions: in vivo; procedure, shortened: as §2

`CC(C)(C)OC(=O)N1CCN(c2ccc(C3CC(c4ccc([N+](=O)[O-])o4)=NO3)cc2)CC1` (stereo not given) showed an MIC90 [1] of 0.1 ng/mL (≈ 0.000226 µM).
With `NNC(=O)c1ccncc1` [ISONIAZID] the MIC90 [1] was 25 ng/mL (≈ 0.182 µM) and the Log10 cfu [2] was 3.98.
Molecule `O=[N+]([O-])c1ccc(C2=NOC(c3ccc(N4CCN(Cc5ccccc5)CC4)cc3)C2)o1` (stereo not given) has an MIC90 [1] of 0.05 ng/mL (≈ 0.000116 µM), a solubility thermodynamic [3] of 3.34 µg/mL (≈ 7.72 µM) and a solubility thermodynamic [4] of 0.236 µg/mL (≈ 0.546 µM). The remaining at 1.5 h [5] was 31%, the fraction unbound [6] was 0.001 and the Log10 cfu [2] was 0.64. For the same molecule, the half-life [7] was 2.6 h, the half-life [8] was 4.2 h and the AUC(0-inf) [9] was 19100 ng·h/mL. The AUC(0-inf) [10] was 65900 ng·h/mL, the Vd [11] was 2 L/kg and the Vd (Rattus norvegicus) was 9.3 L/kg. For the same molecule, the bioavailability [12] was 34.5%, the clearance [13] was 8.83 mL/min/kg and the CL/F [14] was 26.3 mL/min/kg.
Molecule `CCOC(=O)N1CCN(c2ccc(C3CC(c4ccc([N+](=O)[O-])o4)=NO3)cc2)CC1` (stereo not given) has an MIC90 [1] of 0.1 ng/mL (≈ 0.000241 µM), a solubility thermodynamic [3] of 4 µg/mL (≈ 9.65 µM) and a solubility thermodynamic [4] of 3.6 µg/mL (≈ 8.69 µM). For the same molecule, the remaining at 1.5 h [5] was 12%, the fraction unbound [6] was 0.01 and the Log10 cfu [2] was 0.59.
For `c1ccc(CN2CCN(c3ccc(C4CC(c5ccncc5)=NO4)cc3)CC2)cc1` (stereo not given), the MIC90 [1] was 50000 ng/mL (≈ 125 µM).
Work on `CCCC1=NOC(c2ccc(N3CCN(Cc4ccccc4)CC3)cc2)C1` (stereo not given) yielded an MIC90 [1] greater than 200000 ng/mL.
Work on `CCOC(=O)C1=NOC(c2ccc(N3CCN(Cc4ccccc4)CC3)cc2)C1` (stereo not given) yielded an MIC90 [1] of 1560 ng/mL (≈ 3.96 µM).
`CC(C)NC(=O)N1CCN(c2ccc(C3CC(c4ccc([N+](=O)[O-])o4)=NO3)cc2)CC1` (stereo not given) gave an MIC90 [1] of 0.2 ng/mL (≈ 0.000468 µM), a solubility thermodynamic [3] of 27.7 µg/mL (≈ 64.8 µM) and a solubility thermodynamic [4] of 20 µg/mL (≈ 46.8 µM). The remaining at 1.5 h [5] was 26%, the fraction unbound [6] was 0.027 and the Log10 cfu [2] was 0.83.
With `O=[N+]([O-])c1ccc(C2=NOC(c3ccc(N4CCCCC4)cc3)C2)o1` (stereo not given) the MIC90 [1] was 1.56 ng/mL (≈ 0.00457 µM), the solubility thermodynamic [3] was 0.017 µg/mL (≈ 0.0498 µM) and the Solubility [4] was 0.014 µg/mL (≈ 0.041 µM). For the same molecule, the remaining at 1.5 h [5] was 6% and the fraction unbound [6] was 0.012.
`c1ccc(CN2CCN(c3ccc(C4CC(c5ccccn5)=NO4)cc3)CC2)cc1` (stereo not given) showed an MIC90 [1] greater than 200000 ng/mL.
Molecule `O=[N+]([O-])c1ccc(C2=NOC(c3ccc(N4CCN(Cc5ccccc5)CC4)cc3)C2)cc1` (stereo not given) has an MIC90 [1] greater than 200000 ng/mL.
